Here are results for nine compounds from ChEMBL document CHEMBL1932986, “Synthesis and in vitro antimycobacterial activity of compounds derived from (R)- and (S)-2-amino-1-butanol - The crucial role of the configuration” (Eur J Med Chem, 2012).

What all share (type): functional
Assay [1] has as its system Mycobacterium tuberculosis. Description: Antimycobacterial activity against Mycobacterium tuberculosis H37Rv after 45 days. An outline of the steps:
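Canetti proportion method. Compound in DMSO is added to Löwenstein–Jensen egg medium before coagulation (30 min, 85 °C), tested at three levels plus a lower one where needed. Tubes are inoculated with H37Rv at 10⁵ cells/ml and incubated 45 days at 37 °C. Colony counts versus drug-free control give percentage inhibition.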

The next assay deals with Bacillus subtilis. Description: Antibacterial activity against Bacillus subtilis ATCC 6633 at 50 mg/ml after 24 hrs by agar diffusion test. The note with it: for zone of inhibition at 50000 µg/mL: ATCC 6633, 24 h, read-out: DIZ. An outline of the steps: (§1)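 Agar diffusion: wells in agar filled with […] DMSO solution of compound at various concentrations; diameter of clear zone around application point measured. Bacteria grown 24 h at 37 °C on nutrient agar. Compounds first screened at 50 mg/ml; those active then tested at lower concentrations. Bracketed value = lowest concentration (mg/ml) giving zone >11 mm, reported only if activity retained at ≤1.25 mg/ml.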
A general note: In agar diffusion tests the substance spreads into inoculated agar from a disc or well.

A further assay relates to Bacillus. Description: Antibacterial activity against Bacillus idosus B 241 at 50 mg/ml after 24 hrs by agar diffusion test. The note with it: for zone of inhibition at 50000 µg/mL: B 241, 24 h, read-out: DIZ. The method in brief: as §1
For the next assay, the system named is Priestia megaterium. Description: Antibacterial activity against Bacillus megaterium NRRL 1353895 at 50 mg/ml after 24 hrs by agar diffusion test. The note with it: for zone of inhibition at 50000 µg/mL: NRRL 1353895, 24 h, read-out: DIZ. The method in brief:
as §1

The subject of a further assay is Bacillus mycoides. Description: Antibacterial activity against Bacillus mycoides DSMZ 274 at 50 mg/ml after 24 hrs by agar diffusion test. As to conditions: for zone of inhibition at 50000 µg/mL: DSMZ 274, 24 h, read-out: DIZ. The method in brief: as §1
A further assay deals with Bacillus cereus. Description: Antibacterial activity against Bacillus cereus ATCC 11778 at 50 mg/ml after 24 hrs by agar diffusion test. The note with it: for zone of inhibition at 50000 µg/mL: ATCC 11778, 24 h, read-out: DIZ. An outline of the steps:
as §1

The next assay relates to Acinetobacter johnsonii. Description: Antibacterial activity against Acinetobacter johnsonii ATCC 17909 at 50 mg/ml after 24 hrs by agar diffusion test. The note with it: for zone of inhibition at 50000 µg/mL: ATCC 17909, 24 h, read-out: DIZ. The method in brief: as §1
A further assay relates to Staphylococcus aureus. Description: Antibacterial activity against Staphylococcus aureus NRRL B 313 at 50 mg/ml after 24 hrs by agar diffusion test. The note with it: for zone of inhibition at 50000 µg/mL: NRRL B 313, 24 h, read-out: DIZ. The method in brief:
(§2)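 Agar diffusion: bacteria grown 24 h at 37 °C on nutrient agar. Wells in the agar are filled with […] of compound solution in DMSO at various concentrations. The diameter of the clear zone around the application point is measured. Bracketed values give the lowest concentration (mg/ml) that produces a zone >11 mm. A first screen is run at 50 mg/ml.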

Assay [2] concerns Micrococcus luteus. Description: Antibacterial activity against Sarcina lutea ATCC 9341 at 50 mg/ml after 24 hrs by agar diffusion test. As to conditions: for zone of inhibition at 50000 µg/mL: ATCC 9341, 24 h, read-out: DIZ. An outline of the steps: as §2
In assay [3] the test system is Micrococcus luteus. Description: Antibacterial activity against Micrococcus luteus ATCC 9631 at 50 mg/ml after 24 hrs by agar diffusion test. The note with it: for zone of inhibition at 50000 µg/mL: ATCC 9631, 24 h, read-out: DIZ. An outline of the steps:
as §1

A further assay deals with Escherichia coli. Description: Antibacterial activity against Escherichia coli ATCC 8739 at 50 mg/ml after 24 hrs by agar diffusion test. The method in brief:
as §1

For the next assay, the system named is Candida tropicalis. Description: Antifungal activity against Candida tropicalis ATCC 20336 at 50 mg/ml after 72 hrs by agar diffusion test. As to conditions: for zone of inhibition at 50000 µg/mL: ATCC 20336, 72 h, read-out: DIZ. The method in brief: (§3)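 Agar diffusion: yeasts grown on yeast peptone dextrose agar and fungi on potato dextrose agar. Wells are filled with […] of compound solution in DMSO at various concentrations, and the clear-zone diameter is measured. Bracketed values give the lowest concentration (mg/ml) that produces a zone >11 mm. A first screen is run at 50 mg/ml.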

The next assay concerns Saccharomyces cerevisiae. Description: Antifungal activity against Saccharomyces cerevisiae ATCC 9763 at 50 mg/ml after 72 hrs by agar diffusion test. The method in brief:
as §3

The test system of the next assay is Penicillium chrysogenum. Description: Antifungal activity against Penicillium chrysogenum CECT 2802 at 50 mg/ml after 72 hrs by agar diffusion test. The note with it: for zone of inhibition at 50000 µg/mL: CECT 2802, 72 h, read-out: DIZ. The method in brief:
as §3

The structures appear in SMILES notation. Values after ≈ are worked out from the molar mass of the structure shown. Active and inactive are the calls of the source. The calls are words filed in the database; no cut-off is given here. Where only a bound is given, the exact number is not on record here.

As for `CC[C@H](CO)NC(=O)c1ccncc1`, the MIC (commonly the least concentration at which growth counts as inhibited) in assay [1] is over 25.7 µM. The “diameter of the inhibition zone (DIZ)” value in the assay on Bacillus subtilis, in the assay with Bacillus, in the assay on Priestia megaterium, with Bacillus mycoides, in the assay with Bacillus cereus and in the assay with Acinetobacter johnsonii was “inactive” each time. The “diameter of the inhibition zone (DIZ)” value in the assay with Staphylococcus aureus, with Micrococcus luteus [2], in the assay with Micrococcus luteus [3], in the assay on Escherichia coli, in the assay with Candida tropicalis and in the assay on Saccharomyces cerevisiae was “inactive” in each case. Further, in the assay on Penicillium chrysogenum, the “diameter of the inhibition zone (DIZ)” value is “inactive”.
In the case of `CC[C@H](CO)N(Cc1ccccc1)Cc1ccccc1`, in assay [1], the MIC is over 18.6 µM. The “diameter of the inhibition zone (DIZ)” value in the assay on Bacillus subtilis, with Priestia megaterium, in the assay with Bacillus mycoides, with Escherichia coli, in the assay on Saccharomyces cerevisiae and in the assay on Penicillium chrysogenum was “inactive” in each case. Further, the zone of inhibition at 50000 µg/mL in the assay with Bacillus was 11 mm; with Bacillus cereus, 11 mm; with Acinetobacter johnsonii, 11 mm; with Staphylococcus aureus, 11 mm; in the assay with Micrococcus luteus [2], 12 mm; with Micrococcus luteus [3], 12 mm. The zone of inhibition at 50000 µg/mL in the assay with Candida tropicalis came to 10 mm.
Consider `CC[C@H](CO)NC(c1ccccc1)(c1ccccc1)c1ccccc1`, for which the MIC in [1] is over 15.1 µM. Besides, in the assay with Bacillus subtilis, the zone of inhibition at 50000 µg/mL amounted to 12 mm. Further, the “diameter of the inhibition zone (DIZ)” value with Bacillus, in the assay with Priestia megaterium, in the assay with Bacillus mycoides, in the assay on Bacillus cereus, in the assay on Acinetobacter johnsonii and with Staphylococcus aureus was “inactive” in each case. Further, the “diameter of the inhibition zone (DIZ)” value in the assay with Micrococcus luteus [2], with Micrococcus luteus [3], in the assay on Escherichia coli, with Candida tropicalis, in the assay on Saccharomyces cerevisiae and with Penicillium chrysogenum was “inactive” each time.
As to `CC[C@H](CO)NC(=O)C(C)(C)C`, the MIC in assay [1] is 28.9 µM (≈ 5 µg/mL). The zone of inhibition at 50000 µg/mL with Bacillus subtilis worked out at 15 mm; in the assay on Bacillus, 11 mm; in the assay on Bacillus mycoides it was 11 mm; in the assay on Bacillus cereus, 16 mm; with Staphylococcus aureus, 15 mm. In addition, the “diameter of the inhibition zone (DIZ)” value in the assay with Priestia megaterium, with Acinetobacter johnsonii, in the assay with Micrococcus luteus [2], in the assay with Micrococcus luteus [3], with Escherichia coli and with Candida tropicalis was “inactive” each time. In addition, the “diameter of the inhibition zone (DIZ)” value in the assay with Saccharomyces cerevisiae and in the assay on Penicillium chrysogenum was “inactive” each time.
On to `CC[C@H](CO)NCc1ccncc1`, for which, in assay [1], inhibition of growth (MIC) required 27.7 µM (≈ 5 µg/mL). In addition, the “diameter of the inhibition zone (DIZ)” value in the assay with Bacillus subtilis, with Bacillus, with Priestia megaterium, in the assay on Bacillus mycoides, in the assay on Bacillus cereus and with Acinetobacter johnsonii was “inactive” in each case. The “diameter of the inhibition zone (DIZ)” value in the assay with Staphylococcus aureus, with Micrococcus luteus [2], in the assay with Micrococcus luteus [3], in the assay with Escherichia coli, in the assay with Candida tropicalis and in the assay with Saccharomyces cerevisiae was “inactive” in each case. In addition, the “diameter of the inhibition zone (DIZ)” value in the assay with Penicillium chrysogenum is “inactive”.
As to `CC[C@H](CO)NCc1ccccc1O`, it took 25.6 µM (≈ 5 µg/mL) to inhibit growth in assay [1] (MIC). For the same compound, the zone of inhibition at 50000 µg/mL stood at 17 mm in the assay on Bacillus subtilis; 11 mm in the assay on Bacillus; 12 mm in the assay on Priestia megaterium; 14 mm in the assay with Bacillus mycoides; 14 mm with Bacillus cereus; 13 mm in the assay on Acinetobacter johnsonii. Further, the zone of inhibition at 50000 µg/mL with Staphylococcus aureus stood at 12 mm; in the assay with Micrococcus luteus [2], 12 mm; with Micrococcus luteus [3], 11 mm; in the assay on Penicillium chrysogenum, 12 mm. Moreover, the “diameter of the inhibition zone (DIZ)” value in the assay with Escherichia coli, in the assay on Candida tropicalis and in the assay with Saccharomyces cerevisiae was “inactive” throughout.
For `CC[C@H](CO)N(CC(=O)Nc1c(C)cccc1C)CC(=O)Nc1c(C)cccc1C`, the MIC in assay [1] is over 12.2 µM. For the same compound, the “diameter of the inhibition zone (DIZ)” value in the assay on Bacillus subtilis, in the assay with Priestia megaterium, with Acinetobacter johnsonii, in the assay on Micrococcus luteus [2], with Escherichia coli and in the assay with Candida tropicalis was “inactive” each time. The “diameter of the inhibition zone (DIZ)” value with Saccharomyces cerevisiae and in the assay with Penicillium chrysogenum was “inactive” in each case. Moreover, the zone of inhibition at 50000 µg/mL was 10 mm with Bacillus; 12 mm in the assay with Bacillus mycoides; 11 mm in the assay on Bacillus cereus; 15 mm in the assay with Staphylococcus aureus; 12 mm with Micrococcus luteus [3].
In the case of `CC[C@H](CO)NC(=O)Nc1cccc2ccccc12`, in [1], the MIC is over 19.4 µM. The “diameter of the inhibition zone (DIZ)” value in the assay on Bacillus subtilis, with Bacillus, in the assay on Priestia megaterium, in the assay with Bacillus mycoides, with Bacillus cereus and with Acinetobacter johnsonii was “inactive” throughout. Further, the “diameter of the inhibition zone (DIZ)” value with Staphylococcus aureus, with Micrococcus luteus [2], in the assay with Micrococcus luteus [3], in the assay with Escherichia coli, in the assay with Candida tropicalis and in the assay with Saccharomyces cerevisiae was “inactive” throughout. In addition, the “diameter of the inhibition zone (DIZ)” value with Penicillium chrysogenum is “inactive”.
In assay [1], `CC[C@H](CO)NCc1cccc2ccccc12` came in with an MIC of 21.8 µM (≈ 5 µg/mL). In addition, the zone of inhibition at 50000 µg/mL in the assay with Bacillus subtilis came to 17 mm; in the assay on Bacillus it was 18 mm; with Priestia megaterium, 10 mm; with Bacillus mycoides, 18 mm; with Bacillus cereus it was 15 mm; with Acinetobacter johnsonii, 20 mm. In addition, the zone of inhibition at 50000 µg/mL amounted to 16 mm in the assay on Staphylococcus aureus; 13 mm in the assay on Micrococcus luteus [2]; 17 mm in the assay with Micrococcus luteus [3]; 28 mm with Escherichia coli (ATCC 8739, 24 h, read-out: DIZ); 30 mm with Candida tropicalis; 32 mm in the assay on Saccharomyces cerevisiae (ATCC 9763, 72 h, read-out: DIZ). The zone of inhibition at 50000 µg/mL with Penicillium chrysogenum stood at 22 mm.
